Assay results taken from ChEMBL document CHEMBL2401732, “Evaluation of adenine as scaffold for the development of novel P2X3 receptor antagonists” (Eur J Med Chem, 2013).
Where a chain is given by its changes, count along the chain named. Activity calls are given as the source filed them. The rule behind the calls is not given here.

What was measured:
[1] = biological target: T1, P2X purinoceptor 3 (Rattus norvegicus) (UniProt P49654); experiment: Antagonist activity at rat recombinant P2X3 receptor expressed in HEK293T cells assessed as desensitization of alpha,beta-methyleneATP-induced current at 10 uM after 20 secs by patch clamp technique; assay type: cell-based; details: HEK-293T
T1 sequence (whole entry): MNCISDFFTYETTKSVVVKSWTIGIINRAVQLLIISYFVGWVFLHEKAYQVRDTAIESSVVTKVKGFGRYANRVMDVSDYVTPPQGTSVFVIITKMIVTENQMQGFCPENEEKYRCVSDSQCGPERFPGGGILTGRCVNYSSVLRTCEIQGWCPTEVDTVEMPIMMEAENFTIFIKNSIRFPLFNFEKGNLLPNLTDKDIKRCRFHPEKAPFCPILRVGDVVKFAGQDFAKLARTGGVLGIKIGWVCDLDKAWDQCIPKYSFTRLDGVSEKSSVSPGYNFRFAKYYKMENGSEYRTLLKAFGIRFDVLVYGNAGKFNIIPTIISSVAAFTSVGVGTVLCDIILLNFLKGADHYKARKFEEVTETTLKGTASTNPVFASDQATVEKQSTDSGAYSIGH
Outline: (§1)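 HEK 293T cells transiently co-transfected by calcium phosphate with pEGFP and pcDNA3-P2X3 (rat or human, 1:1), used 24 or 48 h later. GFP-positive cells whole-cell clamped at -60 mV, room temperature, CsCl pipette solution, HEPES-buffered bath pH 7.4. Control response averaged over ≥3 pulses of 100 μM α,β-meATP (2 s, 5 min apart). Compound applied 20 s before agonist. Screening at 100 μM, then 100–0.3 μM. Peak % inhibition computed; Hill fits of dose–inhibition data, n = 6–14 cells.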

[2] = biological target: T1, P2X purinoceptor 3 (Rattus norvegicus); experiment: Antagonist activity at rat recombinant P2X3 receptor expressed in HEK293T cells assessed as desensitization of alpha,beta-methyleneATP-induced current at 1 uM after 20 secs by patch clamp technique; assay type: cell-based; details: HEK-293T; outline: as §1
[3] = biological target: T1, P2X purinoceptor 3 (Rattus norvegicus); experiment: Antagonist activity at rat recombinant P2X3 receptor expressed in HEK293T cells assessed as desensitization of alpha,beta-methyleneATP-induced current at 0.3 uM after 20 secs by patch clamp technique; assay type: cell-based; details: HEK-293T; outline: as §1
[4] = biological target: T1, P2X purinoceptor 3 (Rattus norvegicus); experiment: Antagonist activity at rat recombinant P2X3 receptor expressed in HEK293T cells assessed as desensitization of alpha,beta-methyleneATP-induced current at 100 uM after 20 secs by patch clamp technique; assay type: cell-based; details: HEK-293T; outline: as §1
P2X purinoceptor 3 = biological target: T2, P2X purinoceptor 3 (Rattus norvegicus, UniProt P49654); experiment: Antagonist activity at rat recombinant P2X3 receptor expressed in HEK293T cells assessed as desensitization of alpha,beta-methyleneATP-induced current after 20 secs by patch clamp technique; assay type: cell-based, HEK-293T; outline: as §1
T2 sequence (P49654 whole entry): T1 sequence (whole entry)

[5] = biological target: T1, P2X purinoceptor 3 (Rattus norvegicus); experiment: Antagonist activity at rat recombinant P2X3 receptor expressed in HEK293T cells assessed as desensitization of alpha,beta-methyleneATP-induced current at 100 uM after 6 mins of compound wash out by patch clamp technique; assay type: cell-based; details: HEK-293T
Outline: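 Rat P2X3 in transfected HEK 293T cells, whole-cell clamp at -60 mV. After 20 s compound application and a 2 s pulse of 100 μM α,β-meATP, the cell was washed for 6 min. Recovery was assessed as the peak current to a repeat agonist pulse, compared with the control peak.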

[6] = biological target: T3, P2X purinoceptor 3 (Mus musculus) (UniProt Q3UR32); experiment: Antagonist activity at P2X3 receptor in C57Bl/6 wild type mouse trigeminal ganglion sensory neurons assessed as desensitization of alpha,beta-methyleneATP-induced current at 1 uM after 20 secs by patch clamp technique; assay type: tissue-based
T3 sequence (whole entry): T1 sequence (whole entry) with L144R, R202K, A377T
Outline: (§2)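 Native P2X3 in trigeminal ganglion neurons from C57Bl/6 mice (P10–14), dissociated with trypsin/collagenase/DNAse at 37 °C for 12 min and cultured 24 h. Small/medium neurons whole-cell voltage clamped at -60 mV, room temperature. Pipette KCl-based with ATP–Mg/GTP–Li, pH 7.2. Compound superfused 20 s, then 2 s pulse of 100 μM α,β-meATP. % inhibition = 100×(1−I2/I1) from peak currents.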

[7] = biological target: T4, P2X purinoceptor 3 (Homo sapiens) (UniProt P56373); experiment: Antagonist activity at human recombinant P2X3 receptor expressed in HEK293T cells assessed as desensitization of alpha,beta-methyleneATP-induced current at 100 uM after 20 secs by patch clamp technique; assay type: cell-based; details: HEK-293T, 1 uM, in the assay text read “at 1 uM” for “at 100 uM”; outline: as §1
T4 sequence (whole entry): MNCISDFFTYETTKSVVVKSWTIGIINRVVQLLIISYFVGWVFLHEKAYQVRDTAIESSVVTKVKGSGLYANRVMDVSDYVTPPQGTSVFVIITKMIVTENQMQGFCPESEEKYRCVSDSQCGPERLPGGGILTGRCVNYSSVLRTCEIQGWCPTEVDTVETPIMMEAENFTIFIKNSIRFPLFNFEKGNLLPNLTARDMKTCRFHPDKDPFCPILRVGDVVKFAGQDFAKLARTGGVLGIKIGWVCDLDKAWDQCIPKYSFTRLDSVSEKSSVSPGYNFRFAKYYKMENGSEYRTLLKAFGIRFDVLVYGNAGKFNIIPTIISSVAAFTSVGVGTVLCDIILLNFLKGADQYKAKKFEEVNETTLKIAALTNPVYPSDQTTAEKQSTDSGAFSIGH

[8] = biological target: T3, P2X purinoceptor 3 (Mus musculus); experiment: Antagonist activity at P2X3 receptor in C57Bl/6 wild type mouse trigeminal ganglion sensory neurons assessed as desensitization of alpha,beta-methyleneATP-induced current at 100 uM after 20 secs by patch clamp technique; assay type: tissue-based; outline: as §2
[9] = biological target: T1, P2X purinoceptor 3 (Rattus norvegicus); experiment: Antagonist activity at rat recombinant P2X3 receptor expressed in HEK293T cells assessed as desensitization of alpha,beta-methyleneATP-induced current at 100 uM after 20 secs by patch clamp technique relative to control; assay type: cell-based; set-up: scale not given: the % may be the effect or the level left; details: HEK-293T; outline: as §1

SMILES	inhibition [1]	inhibition [2]	inhibition [3]	inhibition [4]	IC50 (P2X purinoceptor 3)	further results
COc1cc(C(C)C)c(Cn2cnc3c(NC4CCCC4)nc(N)nc32)cc1I	60%	51%	45%	58%		
COc1cc(C(C)C)c(Cn2cnc3c(N)nc(N)nc32)cc1I	78%	35%	23%	93%	2230 nM	
COc1cc(Cn2cnc3c(N)nc(N)nc32)c(C(C)C)cc1OC	36%	8%		82%	18600 nM	Activity [5]: inactive
CNc1nc(N)nc2c1ncn2Cc1cc(OC)c(OC)cc1C(C)C				71%		
COc1cc(C(C)C)c(Cn2cnc3c(OC)nc(N)nc32)cc1I				50%		
COc1cc(Cn2cnc3nc(N)nc(Cl)c32)c(C(C)C)cc1OC				19%		
COc1cc(Cn2cnc3nc(N)nc(N)c32)c(C(C)C)cc1OC				23%		
CNc1nc(N)nc2c1ncn2Cc1cc(I)c(OC)cc1C(C)C	76%	41%	22%	98%	1740 nM	inhibition [6]: 37%; inhibition [7]: 29%; inhibition [8]: Active; Activity [5]: inactive
COc1cc(C(C)C)c(Cn2cnc3nc(N)nc(N)c32)cc1I	43%					
COc1cc(Cn2cnc3c(Cl)nc(N)nc32)c(C(C)C)cc1OC				27%		Activity [9]: 6%
